According to ChEMBL document CHEMBL1145129, “Design, synthesis, and anticancer properties of 4,4'-dihydroxybenzophenone-2,4-dinitrophenylhydrazone and analogues” (J Med Chem, 2003):
≈ marks a conversion by molar mass, not a printed value.

What was measured:
Melanoma tumor cell line [1] = assay: In vitro cytotoxicity against Human melanoma tumor cells.; type: functional, cell-based
In short: (§1)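 Fresh surgical human tumor specimens minced to ≤0.1 mm fragments in RPMI-1640 with 10% FBS, streptomycin and penicillin (10⁶–10⁸ cells/mL), explanted into slide flasks. Exposed 24 h at 37 °C, 5% CO₂, to test agent 0.1–20 μg/mL (≥5 doses over 3 logs), in duplicate. Washed, recultured 7–14 days, fixed, HPF cell counts vs control; IC50 (SD) from percent growth.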

[2] = In vitro cytotoxicity in Human breast tumor cells; type: functional, cell-based; in short: as §1
Homo sapiens [3] = species on record: Homo sapiens; assay: In vitro cytotoxicity against Human lung tumor cells.; type: functional; in short: as §1
Colon carcinoma cell = assay: In vitro cytotoxicity was tested in human colon tumor cells; type: functional, cell-based; in short: as §1
Homo sapiens [4] = species on record: Homo sapiens; assay: In vitro cytotoxicity in Human ovary tumor cells; type: functional; details: Female gonad; in short: as §1
Homo sapiens [5] = species on record: Homo sapiens; assay: In vitro cytotoxicity against Human lung tumor cells; Not available.; type: functional; in short: as §1
Melanoma tumor cell line [6] = assay: In vitro cytotoxicity against Human melanoma tumor cells; Not available.; type: functional, cell-based; in short: as §1
[7] = tested on: breast cancer cells (Homo sapiens); assay: In vitro cytotoxicity in Human breast tumor cells
MDA-MB-435 = assay: In vitro cytotoxicity in MDA-MB-435 cell line; type: functional, cell-based; details: Homo sapiens
In short: (§2)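 Established tumor lines kept in RPMI-1640 with 10% fetal calf serum and penicillin/streptomycin at 36 °C, 10% CO₂. Seeded 2000–3000 cells/well; hydrazone-containing medium added after 18 h, then 36 h further culture. Viable cells read by MTT absorbance at 570 nm; cytostasis (%) = (1 − A_treated/A_control) × 100.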

[8] = In vitro cytotoxicity in SN 12 PM6 cell line; type: functional, cell-based; details: Homo sapiens; in short: as §2
[9] = In vitro cytotoxicity in K 1735 M2 cell line; type: functional
[10] = In vitro cytotoxicity in KM 12L4 cell line; type: functional, cell-based; details: Homo sapiens; in short: as §2

SMILES	IC50 (Melanoma tumor cell line [1]) [µg/mL]	IC50 [2] [µg/mL]	IC50 (Homo sapiens [3]) [µg/mL]	IC50 (Colon carcinoma cell) [µg/mL]	IC50 (Homo sapiens [4]) [µg/mL]	IC50 (Homo sapiens [5])	IC50 (Melanoma tumor cell line [6])	IC50 [7] [µg/mL]	IC50 (MDA-MB-435) [µg/mL]	IC50 [8] [µg/mL]	IC50 [9] [µg/mL]	IC50 [10] [µg/mL]
O=[N+]([O-])c1ccc(NN=c2c3ccccc3[s+]([O-])c3ccccc23)c([N+](=O)[O-])c1 (stereo unspecified)	> 10	> 10	> 10	> 10	> 10	–	–	–	–	–	–	–
CC(=O)Oc1cccc2c(/N=N/c3ccc([N+](=O)[O-])cc3[N+](=O)[O-])c3cccc(O)c3c(O)c12	0.097 (≈ 0.21 µM)	0.05 (≈ 0.108 µM)	–	0.03 (≈ 0.0649 µM)	0.4 (≈ 0.865 µM)	Not Active	–	–	–	–	–	–
CC(=O)c1ccc2c(c1)/C(=N\Nc1ccc([N+](=O)[O-])cc1[N+](=O)[O-])c1ccc(C(C)=O)cc1-2	0.5 (≈ 1.13 µM)	> 5	> 5	0.7 (≈ 1.58 µM)	0.9 (≈ 2.03 µM)	–	–	–	–	–	–	–
Nc1ccc2c(/N=N/c3ccc([N+](=O)[O-])cc3[N+](=O)[O-])c3ccccc3c(O)c2c1N	–	5 (≈ 12 µM)	–	5 (≈ 12 µM)	6 (≈ 14.3 µM)	Not Active	Not Active	–	–	–	–	–
O=c1c2cccc3c2c(nn1-c1ccccc1[N+](=O)[O-])-c1ccccc1-3	0.4 (≈ 1.17 µM)	> 5	> 5	> 5	> 5	–	–	–	–	–	–	–
C=CCOc1cccc2c(/N=N/c3ccc([N+](=O)[O-])cc3[N+](=O)[O-])c3cccc(OC(C)=O)c3c(O)c12	–	0.1 (≈ 0.199 µM)	0.07 (≈ 0.139 µM)	0.08 (≈ 0.159 µM)	–	–	Not Active	–	–	–	–	–
O=[N+]([O-])c1ccc(N/N=C(\c2ccccc2)c2ccc(O)cc2O)c([N+](=O)[O-])c1	–	–	–	–	–	Not Active	Not Active	0.5 (≈ 1.27 µM)	–	–	–	–
Nc1ccc2c(NNc3ccc([N+](=O)[O-])cc3[N+](=O)[O-])c3cc(N)ccc3c(/N=N/c3ccc([N+](=O)[O-])cc3[N+](=O)[O-])c2c1	–	> 5	–	> 5	> 5	Not Active	Not Active	–	–	–	–	–
CC(=O)Nc1ccc(C(=NNc2ccc([N+](=O)[O-])cc2[N+](=O)[O-])c2ccc(NC(C)=O)cc2)cc1	> 10	> 10	–	> 10	> 10	Not Active	–	–	–	–	–	–
O=[N+]([O-])c1ccccc1NN=C(c1ccc(O)cc1)c1ccc(O)cc1	–	–	–	4.7 (≈ 13.5 µM)	–	Not Active	Not Active	3.9 (≈ 11.2 µM)	–	–	–	–
O=[N+]([O-])c1ccc(/N=N/c2c3ccccc3c3c4c(cccc24)NN3)c([N+](=O)[O-])c1	–	> 5	–	> 5	> 5	Not Active	Not Active	–	–	–	–	–
C/C(=N\Nc1ccc([N+](=O)[O-])cc1)c1ccc(O)cc1	–	5 (≈ 18.4 µM)	–	–	6 (≈ 22.1 µM)	Not Active	Not Active	–	–	–	–	–
Oc1ccc(C(=NNc2ccccc2)c2ccc(O)cc2)cc1	7 (≈ 23 µM)	–	> 10	> 5	6.2 (≈ 20.4 µM)	–	–	> 5	–	–	–	–
O=[N+]([O-])c1ccc(/N=N/c2c3ccccc3c(O)c3c(O)c4ccccc4cc23)c([N+](=O)[O-])c1	–	0.3 (≈ 0.66 µM)	0.1 (≈ 0.22 µM)	–	–	–	Not Active	–	–	–	–	–
CN(C)c1ccc(C(=NNc2ccc([N+](=O)[O-])cc2[N+](=O)[O-])c2ccc(N(C)C)cc2)cc1	5 (≈ 11.1 µM)	4.2 (≈ 9.36 µM)	–	10 (≈ 22.3 µM)	–	Not Active	–	–	–	–	–	–
CC(=O)Oc1ccc(C(=NNc2ccc([N+](=O)[O-])cc2[N+](=O)[O-])c2ccc(OC(C)=O)cc2)cc1	> 10	–	> 10	> 10	> 10	–	–	–	–	–	–	–
O=[N+]([O-])c1ccc(NN=C(c2ccc(O)cc2O)c2ccc(O)cc2O)c([N+](=O)[O-])c1	–	–	> 5	> 5	0.03 (≈ 0.0704 µM)	–	Not Active	> 10	–	–	–	–

SMILES	IC50 (Melanoma tumor cell line [1]) [µg/mL]	IC50 [2] [µg/mL]	IC50 (Homo sapiens [3]) [µg/mL]	IC50 (Colon carcinoma cell) [µg/mL]	IC50 (Homo sapiens [4]) [µg/mL]	IC50 (Homo sapiens [5])	IC50 (Melanoma tumor cell line [6])	IC50 [7] [µg/mL]	IC50 (MDA-MB-435) [µg/mL]	IC50 [8] [µg/mL]	IC50 [9] [µg/mL]	IC50 [10] [µg/mL]
O=[N+]([O-])c1ccc(N(Cc2ccccc2)N=c2c3ccccc3oc3ccccc23)c([N+](=O)[O-])c1	> 10	> 10	–	–	> 10	Not Active	–	–	–	–	–	–
CC(=O)Oc1cccc2c1-c1nn(-c3ccccc3)c(=O)c3cccc(c13)C2=O	–	> 5	–	–	> 10	Not Active	Not Active	–	–	–	–	–
O=[N+]([O-])c1ccc(/N=N/c2c3ccccc3c(O)c3c(O)c(O)ccc23)c([N+](=O)[O-])c1	> 5	0.007 (≈ 0.0167 µM)	> 10	0.25 (≈ 0.595 µM)	> 10	–	–	–	–	–	–	–
COc1ccc(C(=NNc2ccc([N+](=O)[O-])cc2[N+](=O)[O-])c2ccc(OC)cc2O)c(O)c1	–	–	–	4.5 (≈ 9.9 µM)	> 5	Not Active	Not Active	1.5 (≈ 3.3 µM)	–	–	–	–
Cc1ccc(NN=C(c2ccc(O)cc2)c2ccc(O)cc2)c(C)c1	–	–	–	–	–	Not Active	Not Active	10 (≈ 30.1 µM)	–	–	–	–
O=[N+]([O-])c1ccc(N/N=C2\c3ccccc3-c3cccc(O)c32)c([N+](=O)[O-])c1	–	7.5 (≈ 19.9 µM)	–	> 5	–	Not Active	Not Active	–	–	–	–	–
CCN(CC)c1ccc(C(=NNc2ccc([N+](=O)[O-])cc2[N+](=O)[O-])c2ccc(N(CC)CC)cc2)cc1	5 (≈ 9.91 µM)	> 7	–	> 10	–	Not Active	–	–	–	–	–	–
O=[N+]([O-])c1ccc(N/N=C(\c2ccc(O)cc2)c2ccc(Cl)cc2)c([N+](=O)[O-])c1	–	–	–	> 10	–	Not Active	Not Active	8.7 (≈ 21.1 µM)	–	–	–	–
O=[N+]([O-])c1ccc(/N=N/c2c3cc(O)ccc3c(NNc3ccc([N+](=O)[O-])cc3[N+](=O)[O-])c3cc(O)ccc23)c([N+](=O)[O-])c1	–	2.5 (≈ 4.16 µM)	1 (≈ 1.67 µM)	3.9 (≈ 6.5 µM)	–	–	Not Active	–	–	–	–	–
O=[N+]([O-])c1ccc(NN=C(c2ccccc2O)c2ccccc2O)c([N+](=O)[O-])c1	> 5	–	6 (≈ 15.2 µM)	8 (≈ 20.3 µM)	5 (≈ 12.7 µM)	–	–	4.7 (≈ 11.9 µM)	–	–	–	–
O=[N+]([O-])c1ccc(NN=C(c2ccccc2)c2ccccc2)c([N+](=O)[O-])c1	> 10	–	> 5	–	> 10	–	–	> 5	–	–	–	–
O=[N+]([O-])c1ccc(NN=c2c3ccccc3oc3ccccc23)c([N+](=O)[O-])c1	> 10	0.04 (≈ 0.106 µM)	> 10	0.05 (≈ 0.133 µM)	0.05 (≈ 0.133 µM)	–	–	–	–	–	–	–
O=[N+]([O-])c1ccc(NN=C2c3cc(O)ccc3-c3ccc(O)cc32)c([N+](=O)[O-])c1	4.1 (≈ 10.5 µM)	0.05 (≈ 0.127 µM)	> 10	0.06 (≈ 0.153 µM)	0.08 (≈ 0.204 µM)	–	–	–	–	–	–	–
Nc1ccc(/C(=N/Nc2ccc([N+](=O)[O-])cc2[N+](=O)[O-])c2ccccc2N)cc1	6 (≈ 15.3 µM)	0.7 (≈ 1.78 µM)	–	8 (≈ 20.4 µM)	2 (≈ 5.1 µM)	Not Active	–	–	–	–	–	–
O=[N+]([O-])c1ccc(N/N=C(\c2ccccc2)c2ccc(O)cc2)c([N+](=O)[O-])c1	> 10	–	–	0.5 (≈ 1.32 µM)	0.3 (≈ 0.793 µM)	Not Active	–	5 (≈ 13.2 µM)	–	–	–	–
CC(=O)Oc1cccc2c(/N=N/c3ccc([N+](=O)[O-])cc3[N+](=O)[O-])c3cccc(OC(C)=O)c3c(O)c12	0.07 (≈ 0.139 µM)	0.04 (≈ 0.0793 µM)	0.1 (≈ 0.198 µM)	0.16 (≈ 0.317 µM)	0.3 (≈ 0.595 µM)	–	–	–	0.041 (≈ 0.0813 µM)	0.021 (≈ 0.0416 µM)	0.042 (≈ 0.0833 µM)	0.07 (≈ 0.139 µM)
